Screens as filed in PubChem BioAssay.
Shown are actives, neighbours in structure and some others; about 1.4% of the full set was active somewhere.
HNF4A DNA FP – change in binding of human HNF4A to DNA, primary screen, biochemical, fluorescence polarization, FITC-DNA; Hepatocyte nuclear factor 4-alpha (Homo sapiens), P41235; 1 h; activity change, % at 10 µM; hit rate 0.3% among 360,000; in the data active = activity change above about 30%, passing the limit was not always enough
IDE inh – human IDE inhibitors in live cells, primary screen, fluorescence polarization, HEK cells, FAbetaB substrate; Insulin-degrading enzyme (Homo sapiens), P14735; FAbetaB cleavage; inhibition, % at 5.59 µM; hit rate 0.41% among 320,000; AID 434962, 2010;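 active = percent inhibition above the average of all tested compounds plus 3 SD, set per screening campaign, cut at about 16% in these data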;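 note: IDE supplied by intact live HEK cells; FP after avidin binding of uncleaved biotin substrate so inhibition keeps polarization high; 0% = DMSO wells and 100% = 60 µM reference IDE inhibitor Ii1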
CSN deneddyl inh – inhibitors of CSN-mediated cullin deneddylation, primary screen, biochemical, fluorescence polarization, uHTS; inhibition, % at 12.5 µM; hit rate 0.38% among 360,000; COP9 signalosome complex subunit 5 (Homo sapiens), Q92905; Purified CSN, SCF-Nedd8-OG deneddylation;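 active = pattern-corrected inhibition above about 35%, with an unprinted fluorescence ratio check between 0.5 and 1.5, limit read from the data, passing the limit was not always enough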;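 note: 0% = enzyme with substrate and 100% = substrate without enzyme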
Target sequence (Q92905 whole entry, looked up, one chain of several): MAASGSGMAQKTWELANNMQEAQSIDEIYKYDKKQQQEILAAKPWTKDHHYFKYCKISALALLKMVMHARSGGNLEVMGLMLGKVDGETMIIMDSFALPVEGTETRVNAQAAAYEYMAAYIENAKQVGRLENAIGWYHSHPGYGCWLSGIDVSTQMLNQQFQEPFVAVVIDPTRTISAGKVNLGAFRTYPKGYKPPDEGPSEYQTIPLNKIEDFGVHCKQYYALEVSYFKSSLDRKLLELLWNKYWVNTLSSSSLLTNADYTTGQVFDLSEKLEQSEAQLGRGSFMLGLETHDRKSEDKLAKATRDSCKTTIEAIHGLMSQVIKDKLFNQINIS
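Material: purified human Csn5 enzyme expressed in HEK293T cells / Medium: Tris buffer pH 7.5, NaCl, DTT, Tween-20, trehalose, ovalbumin / Compound dosing: 12.5 µM single point / Schedule: 90 min incubation of compound, enzyme and substrate at room temperature / Signal: fluorescence polarization of the substrate / Control set: no-enzyme wells high, enzyme-with-substrate wells low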
TPT1 inhibitor – Candida albicans TPT1 enzyme inhibitors, primary screen, biochemical, fluorescence polarization; hit rate 0.81% among 300,000; recombinant caTPT1, FP RNA substrate dephosphorylation; inhibition, % at 5 µM;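 active = inhibition above the mean of all tested compounds plus 3 SD, set per screening campaign, cut at about 24% in these data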;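 note: plate controls were DMSO alone for no effect and ferristatin control at 100 nM for full effect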
IDE cell activ – human IDE activators in live cells, primary screen, fluorescence polarization, HEK cells, FAbeta-B substrate | hit rate 0.073% among 340,000 | FAbeta-B cleavage; 0% vehicle, 100% cell-free pure enzyme wells | Insulin-degrading enzyme (Homo sapiens), P14735 | activation, % at 5.96 µM;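 active = activation above the mean of all tested compounds plus 3 SD, set per screening campaign, cut at about 17% in these data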
TPT1 inh confirm – Candida albicans TPT1 inhibitors, confirmation, biochemical, fluorescence polarization, triplicate; shares compounds with TPT1 inhibitor; recombinant caTPT1, RNase T1 coupled; inhibition, % at 5 µM; hit rate 74% among 2,400;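 active = inhibition above the primary screen limit, the mean inhibition of all tested compounds plus 3 SD, cut at about 25% in these data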
RNase T1 inh – RNase T1 inhibitors, counter-screen for TPT1 inhibitor project, biochemical, fluorescence polarization; shares compounds with TPT1 inhibitor; RNase T1 cleavage, 1536-well; inhibition, % at 5 µM; hit rate 83% among 2,400;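 active = inhibition above the solvent-only control well mean plus 3 SD, limit set per screening run, cut at about 23% in these data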;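 note: plate controls were DMSO wells with enzyme for no effect and wells without RNase T1 for full effect; inhibitors block cleavage so intact labeled substrate keeps polarization high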
Target sequence (P00651 whole entry, looked up): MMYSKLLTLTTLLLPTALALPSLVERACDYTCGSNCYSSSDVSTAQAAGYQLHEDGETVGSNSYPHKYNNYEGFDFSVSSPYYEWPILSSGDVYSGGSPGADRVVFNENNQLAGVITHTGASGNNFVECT
Numbers without * were called inactive; . = no result given.

SMILES	HNF4A DNA FP	IDE inh	CSN deneddyl inh	TPT1 inhibitor	IDE cell activ	TPT1 inh confirm	RNase T1 inh
C=CCN1C(=O)/C(=C\c2ccc(N3CCOCC3)o2)C(=O)NC1=S	56*	12	112	108*	-16	120*	124*
Cc1cc(/C=C2\C(=O)NC(=O)N(Cc3ccccc3)C2=O)c(C)n1-c1ccc(Cl)c(C(=O)O)c1	-45	9	57	16	1	.	.
CN1CCN(c2ccc(/C=C3\C(=O)NC(=S)N(c4cccc(Br)c4)C3=O)o2)CC1	128	2	139	132*	-36	152*	142*
NS(=O)(=O)c1ccc(N=Cc2c(O)n(C3CCCCC3)c(=O)n(C3CCCCC3)c2=O)cc1	6	3	23	44*	6	19	25*
CN(C)/C=C1/C(=O)NC(=O)N(CCNc2ncc(C(F)(F)F)cc2Cl)C1=O	17	2	9	29*	-1	24	34*
Cc1ccsc1/C=C1\C(=O)NC(=S)N(C)C1=O	-2	6	1	-2	3	.	.
CCOc1cc(/C=C2\C(=O)NC(=O)N(CCc3ccc(F)cc3)C2=O)ccc1O	7	10	12	30*	6	39*	20
CN1C(=O)C(=Cc2sc(=O)n(-c3ccccc3)c2N(C)C)C(=O)N(C)C1=O	12	0	19	42*	-6	53*	71*
CCOC(=O)c1c(/N=C/c2c(O)n(-c3ccccc3F)c(=S)[nH]c2=O)sc2c1CCCC2	-5	-1	23	38*	-3	86*	96*
C=CCn1cc(C=C2C(=O)NC(=O)NC2=O)c2ccccc21	1	5	6	25*	-1	40*	52*
CN1C(=O)C(=Cc2ccc(N3CCOCC3)o2)C(=O)N(C)C1=S	87*	0	176	57*	-7	114*	118*
Cc1cc(/C=C2\C(=O)NC(=O)N(Cc3ccccc3Cl)C2=O)c(C)n1-c1ccc(C(=O)O)cc1	-17	3	20	60*	-4	17	24*
CN1C(=O)/C(=C/c2ccc(N3CCCCCC3)o2)C(=O)NC1=S	158	14	154	167*	-40	145*	138*
Cc1nc2ccccc2c(=O)n1-c1cccc(C(F)(F)F)c1	3	3	-6	-4	3	.	.
Cc1cccc(C)c1-n1nnnc1C(c1cccc2ccccc12)N1CCC(n2c(=O)[nH]c3ccccc32)CC1 (configuration not stated)	-3	.	0	.	.	.	.
Cc1cc(/C=C2\C(=O)NC(=O)N(Cc3ccco3)C2=O)c(C)n1-c1ccc(C(=O)O)cc1	-11	0	11	25*	2	8	10
Cc1ccc(N2C(=O)/C(=C/c3ccc(CN(CCC#N)S(C)(=O)=O)o3)C(=O)NC2=S)cc1C	.	10	.	46*	.	48*	57*
CCCCn1c(O)c(/C=N/N2CCOCC2)c(=O)[nH]c1=S	4	6	2	-1	8	.	.
O=C(O)Cn1cc(/C=C2\C(=O)NC(=O)N(c3ccc(Cl)cc3)C2=O)c2ccccc21	-3	6	-4	40*	-5	42*	53*
COc1ccc(N2C(=O)/C(=C/c3ccc(C)o3)C(=O)NC2=S)cc1	15	.	28	.	-2	.	.
c1ccc(-c2ccc(CN3Cc4ccccc4-n4nncc4C3)cc2)cc1	1	.	4	.	.	.	.
Cc1ccccc1OP(=O)(Oc1ccccc1C)N1CCOCC1	2	.	-1	.	.	.	.
CCN1C(=O)/C(=C/c2ccc3c(c2)CCN3CCCCl)C(=O)NC1=S	-24	-4	18	19	0	.	.
Cc1ccc(/C=C2\C(=O)NC(=O)N(CCc3ccc(F)cc3)C2=O)o1	0	9	5	20	1	.	.
O=C1NCN(c2ccccc2)C12CCN(C(c1cccc3ccccc13)c1nnnn1C1CCCCC1)CC2 (configuration not stated)	-1	.	-2	.	.	.	.
SMILES	HNF4A DNA FP	IDE inh	CSN deneddyl inh	TPT1 inhibitor	IDE cell activ	TPT1 inh confirm	RNase T1 inh
COc1ccc(N=Cc2c(O)n(-c3ccc(C)cc3)c(=O)[nH]c2=O)cc1	0	-5	-13	-2	.	.	.
Cc1ccc(N2C(=O)NC(=O)/C(=C\c3ccoc3)C2=O)cc1	19	20*	58*	133*	-32	27*	37*
Cc1ccc(/C=C2/C(=O)NC(=O)N(Cc3ccc(F)cc3)C2=O)o1	.	-1	.	35*	.	18	26*
COc1cc(/C=C2\C(=O)NC(=O)N(c3ccccc3)C2=O)cc(OC)c1O	-1	3	3	51*	3	4	11
CN(C)c1ccc(/C=C2\C(=O)NC(=O)N(Cc3ccc(F)cc3)C2=O)cc1	2	-2	7	29*	5	48*	68*
Cn1cc(/C=C2\C(=O)NC(=O)N(c3ccccc3)C2=O)c2ccccc21	154	-1	-3	0	-2	.	.
O=c1[nH]c(O)c(/C=C2/C=CC(c3cc(Cl)ccc3Cl)=N2)c(=O)[nH]1	8	9	18	93*	-46	108*	103*
CN1C(=O)C(=Cc2ccc(Sc3ccccc3)o2)C(=O)N(C)C1=S	0	4	18	37*	-12	24	37*
CC1=Nc2ccccc2/C1=C/c1c(O)[nH]c(=O)[nH]c1=O	2	4	5	3	4	.	.
O=c1[nH]c(=O)n(CCC2=CCCCC2)c(O)c1C=NCCCn1ccnc1	5	2	4	16	-5	.	.
Cc1c(N=Cc2c(O)n(C)c(=O)[nH]c2=O)c(=O)n(-c2ccccc2)n1C	8	2	15	-5	.	.	.
C=CCn1c(=O)c(C=Nc2cccnc2Cl)c(O)n(CCCC)c1=O	8	7	29	44*	-4	13	23*
O=C1NCN(c2ccccc2)C12CCN(C(c1ccnc3ccccc13)c1nnnn1-c1ccc3c(c1)OCCO3)CC2 (configuration not stated)	-1	.	0	.	.	.	.
CCN(CCO)c1ccc(N=Cc2c(O)n(C)c(=S)[nH]c2=O)cc1	2	12	25	57*	.	86*	94*
CSc1ncc(/C=C2/C(=O)NC(=O)N(C3CCCCC3)C2=O)cn1	3	0	6	32*	4	32*	43*
O=C1NC(=S)N(c2ccc(Cl)cc2)C(=O)/C1=C/N1CCN(C(=O)c2ccco2)CC1	16	4	43*	39*	-3	29*	41*
CSCCC(c1nnnn1-c1c(C)cccc1C)N1CCC2(CC1)C(=O)NCN2c1ccccc1 (configuration not stated)	-7	.	2	.	.	.	.
